One block for each compound: values may come before it. Calls of active or inactive are those of the source.
Assays:
P2Y purinoceptor 14 [1] = biological target: T1, P2Y purinoceptor 14 (Homo sapiens, UniProt Q15391); assay: (§1) Displacement of fluorescent tracer 4-(4-(1-(4-(1-(6-(3-carboxylato-4-(3-iminio-3H-xanthen-9-yl)benzamido)hexyl)-4,5-dihydro-1H-pyrrol-3-yl)butyl)piperidin-1-ium-4-yl)phenyl)-7-(4-(trifluoromethyl)phenyl)-2-naphthoate from human P2Y14R stably expressed in CHO cells by flow cytometry; type: cell-based
T1 sequence (Q15391 whole entry): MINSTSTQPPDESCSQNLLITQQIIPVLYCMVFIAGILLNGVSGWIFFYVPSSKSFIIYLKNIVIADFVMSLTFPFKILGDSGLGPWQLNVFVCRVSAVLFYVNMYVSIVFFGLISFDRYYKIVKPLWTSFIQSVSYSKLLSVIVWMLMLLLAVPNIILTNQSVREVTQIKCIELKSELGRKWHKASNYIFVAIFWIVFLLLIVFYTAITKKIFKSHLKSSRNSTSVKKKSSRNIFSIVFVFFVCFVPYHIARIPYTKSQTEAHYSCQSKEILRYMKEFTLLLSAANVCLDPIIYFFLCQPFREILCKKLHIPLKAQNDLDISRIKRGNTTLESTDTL
Procedure, shortened: (§2)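 Whole-cell competitive binding: CHO cells expressing hP2Y14R (or HEK-293 cells expressing mP2Y14R) incubated with AlexaFluor488-labelled antagonist tracer at 20 nM.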

P2Y purinoceptor 14 [2] = biological target: T1, P2Y purinoceptor 14; assay: as §1, with “cells assessed as inhibition constant” for “cells”; type: cell-based; procedure, shortened: as §2
[3] = biological target: T2, P2Y purinoceptor 14 (Homo sapiens) (UniProt Q15391); assay: Binding affinity to human P2Y14R stably expressed in CHO cells at 2 to 20000 nM by flow cytometry; type: cell-based; settings: dose 2-20000 nM
T2 sequence (whole entry): T1 sequence (Q15391 whole entry)
Procedure, shortened: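 Whole CHO cells expressing hP2Y14R. Binding of an AlexaFluor-free JaneliaFluor 646 tracer conjugate was tested at final concentrations of 2, 100, 500 and 20,000 nM, under conditions similar to the AlexaFluor488 tracer assay (20 nM). Specific binding was read by flow cytometry.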

[4] = Lipophilicity, log D of compound at pH 7.4 incubated for 20 hrs by HPLC analysis; type: physicochemical; settings: buffer
P2Y purinoceptor 14 [5] = biological target: T3, P2Y purinoceptor 14 (Mus musculus, UniProt Q9ESG6); assay: Displacement of fluorescent tracer 4-(4-(1-(4-(1-(6-(3-carboxylato-4-(3-iminio-3H-xanthen-9-yl)benzamido)hexyl)-4,5-dihydro-1H-pyrrol-3-yl)butyl)piperidin-1-ium-4-yl)phenyl)-7-(4-(trifluoromethyl)phenyl)-2-naphthoate from mouse P2Y14R stably expressed in human HEK293 cells by flow cytometry; type: cell-based
T3 sequence (Q9ESG6 whole entry): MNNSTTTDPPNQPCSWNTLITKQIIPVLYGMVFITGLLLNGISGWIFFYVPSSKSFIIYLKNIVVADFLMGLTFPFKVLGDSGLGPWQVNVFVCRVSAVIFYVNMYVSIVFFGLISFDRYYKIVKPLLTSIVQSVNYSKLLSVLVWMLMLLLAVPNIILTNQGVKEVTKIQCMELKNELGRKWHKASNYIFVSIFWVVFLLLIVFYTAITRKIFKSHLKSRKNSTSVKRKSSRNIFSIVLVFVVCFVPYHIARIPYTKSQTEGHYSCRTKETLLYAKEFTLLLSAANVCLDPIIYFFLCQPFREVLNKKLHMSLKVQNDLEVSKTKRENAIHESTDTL
Procedure, shortened: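 Whole-cell competitive binding: CHO cells expressing hP2Y14R (or HEK-293 cells expressing mP2Y14R) incubated with AlexaFluor488-labelled antagonist tracer at 20 nM. […] Ki derived by dividing IC50 by 1.72.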

[6] = Selectivity ratio, ratio of IC50 for displacement of fluorescent tracer 4-(4-(1-(4-(1-(6-(3-carboxylato-4-(3-iminio-3H-xanthen-9-yl)benzamido)hexyl)-4,5-dihydro-1H-pyrrol-3-yl)butyl)piperidin-1-ium-4-yl)phenyl)-7-(4-(trifluoromethyl)phenyl)-2-naphthoate from mouse P2Y14R stably expressed in human HEK293 cells to IC50 for displacement of fluorescent tracer 4-(4-(1-(4-(1-(6-(3-carboxylato-4-(3-iminio-3H-xanthen-9-yl)benzamido)hexyl)-4,5-dihydro-1H-pyrrol-3-yl)butyl)piperidin-1-ium-4-yl)phenyl)-7-(4-(trifluoromethyl)phenyl)-2-naphthoate from human P2Y14R stably expressed in CHO cells; type: cell-based
[7] = biological target: 5-hydroxytryptamine receptor 1B (Homo sapiens, UniProt P28222); assay: Displacement of [3H]-5-CT from human 5-HT1B receptor assessed as inhibition constant by radioligand displacement assay
[8] = biological target: T4, Alpha-1B adrenergic receptor (Homo sapiens, UniProt P35368); assay: Displacement of [3H]-Prazosin from human adrenergic alpha1B receptor assessed as inhibition constant by radioligand displacement assay
T4 sequence (P35368 whole entry): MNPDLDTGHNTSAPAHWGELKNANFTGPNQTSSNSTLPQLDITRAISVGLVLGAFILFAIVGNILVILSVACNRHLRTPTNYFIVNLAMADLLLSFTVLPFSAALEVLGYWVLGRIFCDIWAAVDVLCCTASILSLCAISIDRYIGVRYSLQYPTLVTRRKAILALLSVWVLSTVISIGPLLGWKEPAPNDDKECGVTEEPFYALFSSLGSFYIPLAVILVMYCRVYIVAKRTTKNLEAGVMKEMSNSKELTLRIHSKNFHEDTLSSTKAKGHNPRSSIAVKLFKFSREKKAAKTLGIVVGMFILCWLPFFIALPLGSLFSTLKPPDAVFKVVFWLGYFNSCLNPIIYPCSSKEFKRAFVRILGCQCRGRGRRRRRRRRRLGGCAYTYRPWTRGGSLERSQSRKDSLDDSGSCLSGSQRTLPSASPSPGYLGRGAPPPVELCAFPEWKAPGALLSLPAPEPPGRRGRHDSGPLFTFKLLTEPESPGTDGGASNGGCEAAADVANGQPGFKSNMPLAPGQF

[9] = biological target: T5, Alpha-2A adrenergic receptor (Homo sapiens, UniProt P08913); assay: Displacement of [3H]-Rauwolscine from human adrenergic alpha2A receptor assessed as inhibition constant by radioligand displacement assay
T5 sequence (P08913 whole entry): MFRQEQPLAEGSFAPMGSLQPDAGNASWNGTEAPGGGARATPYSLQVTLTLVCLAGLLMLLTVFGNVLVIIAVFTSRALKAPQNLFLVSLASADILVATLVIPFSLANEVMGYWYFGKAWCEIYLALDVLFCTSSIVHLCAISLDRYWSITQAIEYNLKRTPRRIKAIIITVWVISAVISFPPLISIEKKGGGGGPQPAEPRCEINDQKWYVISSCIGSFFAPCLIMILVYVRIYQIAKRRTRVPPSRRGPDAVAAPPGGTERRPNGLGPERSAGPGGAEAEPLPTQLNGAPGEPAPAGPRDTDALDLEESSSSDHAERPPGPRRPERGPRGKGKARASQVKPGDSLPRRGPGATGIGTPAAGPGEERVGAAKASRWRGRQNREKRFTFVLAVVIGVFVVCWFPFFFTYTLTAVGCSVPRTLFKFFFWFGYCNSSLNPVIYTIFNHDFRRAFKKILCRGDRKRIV

Mus musculus [10] = assay: Antiallodynic activity in CCI surgery neuropathic pain Hsd:ICR mouse model assessed as reversal of mechano-allodynia by measuring paw withdrawal threshold at 10 micromol/kg,ip and measured at 3 hrs by von frey test; type: functional, organism-based; settings: dose 10.0 µmol/kg
Procedure, shortened: (§3)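 CCI neuropathic pain in adult male Hsd:ICR (CD-1) mice (20–30 g). Single i.p. injection on day 7 after sciatic nerve constriction, at peak pain. Vehicle 10% (Kolliphor HS 15:DMSO 5:95) in saline, 0.2 mL. Paw withdrawal threshold by von Frey filaments on ipsilateral and contralateral hindpaws. Mean ± SD; two-way ANOVA with Dunnett's test versus day 0 and day 7.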

Mus musculus [11] = assay: Antiallodynic activity in CCI surgery neuropathic pain Hsd:ICR mouse model assessed as reversal of mechano-allodynia by measuring paw withdrawal threshold at 10 micromol/kg,po and measured upto 6 hrs by von frey test; type: functional, organism-based; settings: dose 10.0 µmol/kg
Procedure, shortened: (§4)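 CCI neuropathic pain in adult male CD-1 mice. Single oral gavage dose of 10 μmol/kg on day 7 post-surgery. Vehicle 5% DMSO + 10% (Kolliphor HS 15:DMSO 5:95) in 0.5% methylcellulose, 0.2 mL. Von Frey paw withdrawal threshold on both hindpaws. Mean ± SD; two-way ANOVA with Dunnett's test.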

Mus musculus [12] = assay: Antiallodynic activity in CCI surgery neuropathic pain Hsd:ICR mouse model assessed as reversal of mechano-allodynia by measuring paw withdrawal threshold at 10 micromol/kg,ip and measured upto 5 days by von frey test; type: functional, organism-based; settings: dose 10.0 µmol/kg, time <= 5.0 day; procedure, shortened: as §3
[13] = Prodrug conversion in CD-1 mouse plasma assessed as Cmax of 4-(4-((1S,4S,5S)-2-azabicyclo[2.2.1]heptan-5-yl)phenyl)-7-(4-(trifluoromethyl)phenyl)-2-naphthoic acid at 10 mg/kg,sc and measured from 2 to 4 hrs by LC-MS/MS analysis; type: ADME, organism-based; parameters: time upper 4 hrs, time lower 2 hrs, dose 10 mg/kg, route sc; settings: in vivo
Procedure, shortened: (§5)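 Female CD1 mice given mono-ester prodrug subcutaneously at 10 mg/kg. Released parent acid followed in plasma (peak concentration, t1/2, AUCinf) and total amount excreted in urine.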

[14] = Prodrug conversion in CD-1 mouse plasma assessed as half life of 4-(4-((1S,4S,5S)-2-azabicyclo[2.2.1]heptan-5-yl)phenyl)-7-(4-(trifluoromethyl)phenyl)-2-naphthoic acid at 10 mg/kg,sc and measured upto 24 hrs by LC-MS/MS analysis; type: ADME, organism-based; settings: in vivo
Procedure, shortened: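 Ester prodrug given subcutaneously at 10 mg/kg to female CD1 mice. Plasma levels of the released active acid followed over time, with half-life derived for the active drug.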

[15] = Prodrug conversion in CD-1 mouse plasma assessed as AUC (0 to infinity) of 4-(4-((1S,4S,5S)-2-azabicyclo[2.2.1]heptan-5-yl)phenyl)-7-(4-(trifluoromethyl)phenyl)-2-naphthoic acid at 10 mg/kg,sc and measured upto 24 hrs by LC-MS/MS analysis; type: ADME, organism-based; parameters: dose 10 mg/kg, time < 24 hrs, route sc; settings: in vivo; procedure, shortened: as §5
[16] = Prodrug conversion in CD-1 mouse assessed as 4-(4-((1S,4S,5S)-2-azabicyclo[2.2.1]heptan-5-yl)phenyl)-7-(4-(trifluoromethyl)phenyl)-2-naphthoic acid excretion in urine at 10 mg/kg,sc and measured upto 24 hrs by LC-MS/MS analysis; type: ADME, organism-based; settings: in vivo; procedure, shortened: as §5
[17] = Stability in mouse plasma assessed as half life at 1 uM and measured at 120 mins by LC-MS/MS analysis; type: ADME, cell-free
[18] = Stability in human plasma assessed as half life at 1 uM and measured at 120 mins by LC-MS/MS analysis; type: ADME, cell-free; settings: 2 h, 1 µM
Mus musculus [19] = assay: Antiallodynic activity in CCI surgery neuropathic pain Hsd:ICR mouse model assessed as reversal of mechano-allodynia by measuring paw withdrawal threshold at 10 micromol/kg,po and measured at 1 hrs by von frey test; type: functional, organism-based; settings: dose 10.0 µmol/kg; procedure, shortened: as §4
[20] = biological target: T2, P2Y purinoceptor 14 (Homo sapiens); assay: Displacement of fluorescent tracer 4-(4-(1-(4-(1-(6-(3-carboxylato-4-(3-iminio-3H-xanthen-9-yl)benzamido)hexyl)-4,5-dihydro-1H-pyrrol-3-yl)butyl)piperidin-1-ium-4-yl)phenyl)-7-(4-(trifluoromethyl)phenyl)-2-naphthoate from human P2Y14R stably expressed in CHO cells upto 100 uM by flow cytometry; type: cell-based
[21] = Antagonist activity at chimpanzee P2Y14R stably expressed in human HEK cells assessed as inhibition of UDP-glucose induced Ca2+ signaling incubated for 20 mins by FLIPR analysis; type: cell-based; settings: Pan troglodytes, HEK293, 20 min
[22] = biological target: Sigma non-opioid intracellular receptor 1 (Homo sapiens, UniProt Q99720); assay: Displacement of [3H]-Pentazocine from human sigma 1 receptor assessed as inhibition constant by radioligand displacement assay
[23] = biological target: Sigma intracellular receptor 2 (Homo sapiens, UniProt Q5BJF2); assay: Displacement of [3H]-DTG from human sigma 2 receptor assessed as inhibition constant by radioligand displacement assay
Histamine H1 receptor = Histamine H1 receptor (Homo sapiens, UniProt P35367); assay: Displacement of [3H]-Pyrilamine from human histamine H1 receptor assessed as inhibition constant by radioligand displacement assay
[24] = biological target: Beta-3 adrenergic receptor (Homo sapiens, UniProt P13945); assay: Displacement of [125I]-Pindolol from human adrenergic beta3 receptor assessed as inhibition constant by radioligand displacement assay
Chain of Beta-3 adrenergic receptor (P13945 whole entry): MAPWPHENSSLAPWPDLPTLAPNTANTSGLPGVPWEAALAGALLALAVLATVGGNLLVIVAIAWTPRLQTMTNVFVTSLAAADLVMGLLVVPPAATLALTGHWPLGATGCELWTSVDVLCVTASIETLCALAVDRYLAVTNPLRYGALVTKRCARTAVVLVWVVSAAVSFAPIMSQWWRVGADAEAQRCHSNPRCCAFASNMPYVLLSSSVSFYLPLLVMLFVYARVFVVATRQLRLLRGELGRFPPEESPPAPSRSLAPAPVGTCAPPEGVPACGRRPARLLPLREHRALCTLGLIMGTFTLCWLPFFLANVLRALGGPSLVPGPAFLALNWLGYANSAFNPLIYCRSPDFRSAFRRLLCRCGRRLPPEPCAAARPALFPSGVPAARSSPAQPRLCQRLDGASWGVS

Chain of 5-hydroxytryptamine receptor 1B (P28222 whole entry): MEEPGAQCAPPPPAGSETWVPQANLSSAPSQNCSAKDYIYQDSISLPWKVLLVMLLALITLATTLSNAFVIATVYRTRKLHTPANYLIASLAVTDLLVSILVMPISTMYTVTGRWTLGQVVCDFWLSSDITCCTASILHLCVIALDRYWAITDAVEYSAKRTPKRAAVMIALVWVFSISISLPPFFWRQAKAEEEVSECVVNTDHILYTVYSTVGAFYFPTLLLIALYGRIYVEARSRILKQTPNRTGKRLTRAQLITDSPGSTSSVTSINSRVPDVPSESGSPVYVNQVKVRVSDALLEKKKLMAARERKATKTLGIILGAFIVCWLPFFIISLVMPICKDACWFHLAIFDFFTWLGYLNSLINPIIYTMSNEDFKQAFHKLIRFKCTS
Chain of Histamine H1 receptor (P35367 whole entry): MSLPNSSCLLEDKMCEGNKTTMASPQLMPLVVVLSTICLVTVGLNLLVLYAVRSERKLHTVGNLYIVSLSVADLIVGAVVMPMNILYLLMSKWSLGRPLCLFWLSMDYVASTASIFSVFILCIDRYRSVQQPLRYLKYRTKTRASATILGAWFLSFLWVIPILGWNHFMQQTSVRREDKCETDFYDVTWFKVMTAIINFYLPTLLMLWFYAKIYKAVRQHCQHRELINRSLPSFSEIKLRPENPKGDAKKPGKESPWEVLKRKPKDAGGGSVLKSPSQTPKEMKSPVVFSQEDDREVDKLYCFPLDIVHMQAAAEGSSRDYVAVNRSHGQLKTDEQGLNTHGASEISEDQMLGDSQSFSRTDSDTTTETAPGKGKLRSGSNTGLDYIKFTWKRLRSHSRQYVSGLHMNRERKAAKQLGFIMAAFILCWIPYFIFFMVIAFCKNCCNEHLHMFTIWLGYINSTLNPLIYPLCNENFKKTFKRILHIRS
Chain of Sigma intracellular receptor 2 (Q5BJF2 whole entry): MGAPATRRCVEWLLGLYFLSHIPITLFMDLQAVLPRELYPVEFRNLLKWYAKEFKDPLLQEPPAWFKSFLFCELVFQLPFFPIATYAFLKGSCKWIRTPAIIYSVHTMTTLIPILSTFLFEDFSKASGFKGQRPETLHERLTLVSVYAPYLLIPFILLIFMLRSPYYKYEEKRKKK
Chain of Sigma non-opioid intracellular receptor 1 (Q99720 whole entry): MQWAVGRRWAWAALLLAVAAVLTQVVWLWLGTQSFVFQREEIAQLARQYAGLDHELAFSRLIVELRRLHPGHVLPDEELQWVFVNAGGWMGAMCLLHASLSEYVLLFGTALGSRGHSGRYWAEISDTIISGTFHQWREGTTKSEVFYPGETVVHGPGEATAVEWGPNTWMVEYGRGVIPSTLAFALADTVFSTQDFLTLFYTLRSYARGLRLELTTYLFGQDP

SMILES: C[Si]1(C)C2=CC(=[N+]3CCC3)C=CC2=C(c2cc(C(=O)NCCCCCCn3cc(CCCCN4CCC(c5ccc(-c6cc(C(=O)O)cc7cc(-c8ccc(C(F)(F)F)cc8)ccc67)cc5)CC4)nn3)ccc2C(=O)[O-])c2ccc(N3CCC3)cc21
IC50 (P2Y purinoceptor 14 [1]): 25.9 µM
Ki (P2Y purinoceptor 14 [2]): 9.24 µM
Activity [3]: inactive

SMILES: O=C(O)c1cc(-c2ccc(C3(O)C[C@H]4CNC[C@@H]4C3)cc2)c2ccc(-c3ccc(C(F)(F)F)cc3)cc2c1 (racemic)
Ki (P2Y purinoceptor 14 [2]): 0.00551 µM
logD at 20 h [4]: 1.1
IC50 (P2Y purinoceptor 14 [5]): 0.00678 µM
Ratio IC50 [6]: 0.715
Ki [7]: 5.4 µM
Ki [8]: 6.4 µM
Ki [9]: 5.7 µM
Activity (Mus musculus [10]): Active
Activity (Mus musculus [11]): Active
Activity (Mus musculus [12]): Active

SMILES: O=C(Cc1ccc(C(F)(F)F)cc1)Nc1cccc(-c2nc3cc(Cl)ccc3o2)c1
Activity [20]: inactive

SMILES: O=C(O)c1cc(-c2ccc(C3CCCNCC3)cc2)c2ccc(-c3ccc(C(F)(F)F)cc3)cc2c1 (racemic)
Ki (P2Y purinoceptor 14 [2]): 0.00557 µM
logD at 20 h [4]: 2.1
IC50 (P2Y purinoceptor 14 [5]): 0.0257 µM
Ratio IC50 [6]: 2.68
Ki [22]: 0.89 µM
Ki [23]: 2.8 µM
Ki [7]: 4.5 µM
Ki (Histamine H1 receptor): 2.8 µM
Ki [24]: 6.6 µM
Activity (Mus musculus [11]): Active
Activity (Mus musculus [12]): Active

Further lines, with some results ahead:

Cmax [13]: 2000 ng/mL
t1/2 [14]: 2.63 h
AUC [15]: 15300 ng·h/mL
Drug excretion [16]: 1550 ng
half-life at 1 µM [17]: 1.5 min
t1/2 [18]: > 12 h
SMILES: CN(C)C(=O)COC(=O)c1cc(-c2ccc([C@H]3C[C@H]4C[C@@H]3CN4)cc2)c2ccc(-c3ccc(C(F)(F)F)cc3)cc2c1
Activity (Mus musculus [19]): Active
Activity (Mus musculus [11]): Active
Activity (Mus musculus [12]): Active

IC50 [21]: 0.0063 µM
SMILES: O=C(O)c1cc(-c2ccc(C3(O)CCNCC3)cc2)c2ccc(-c3ccc(C(F)(F)F)cc3)cc2c1
